System: MS2 coat protein
Experiment: apparent Kd, MS2 coat protein; higher = weaker binding; RNA-MaP array; FMN 200 µM where present
Summary of the method: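 The apparent Kd is reported as the median of filtered per-cluster binding-curve fits. To get these curves, designs transcribed by stalled E. coli RNA polymerase on Illumina sequencing-chip clusters were titrated with SNAP-549-labelled MS2 coat protein from 0.7 or 1.5 nM, doubling to 3 µM. Titrations were run without and then with constant ligand in 100 mM Tris-HCl pH 7.5, 80 mM KCl, 4 mM MgCl2, BSA, DTT, yeast tRNA and Tween-20, and green signal was normalised to red-channel RNA signal and control-cluster median Fmax.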

[1] = designed as: OFF switch for flavin mononucleotide, no ligand
[2] = ligand present: flavin mononucleotide, designed as: OFF switch for flavin mononucleotide
[3] = designed as: ON switch for flavin mononucleotide, no ligand
[4] = ligand present: flavin mononucleotide, designed as: ON switch for flavin mononucleotide

Sequence	apparent Kd [1]	apparent Kd [2]	apparent Kd [3]	apparent Kd [4]
UUUUAACAUGAGGAUCACCCAUGUGAGGAUAUCGAAAUUUAUAUUAAUAUUAUUAAAACGAGAAGGCACAUUUU	63.1 nM	82.8 nM		
GUAGUUAGUAGAGGAUAUUAAUAUGUGUAAUAUUGAGAAGGUUACAUGAGGAUCACCCAUGUGAUCAAUCACUGUUAAGGUUGC	6.97 nM	7.06 nM		
UGAUAGGACAGAGGAUAUACCGAUAGGAUCUACUAUCGAAGAAUCCUUACAUGAGGAUCACCCAUGUAGAAGGCUGUCCUAUCU	20.4 nM	29.6 nM		
UUACAUACAAAGGUACAUGAGGAUCACCCAUGUUUGUUGGGAAGAAGGGUAACAAUACUACACAUACAGGAUAUUUCACAAAUA			48 nM	31.3 nM
UGUCGGAGCAGAGGAUAUUACAUGAGGAUCACCCAUGUAUGAACCAAUAGCUGGAAACAGCAAUGUAAGAAGGCUGCUUCGACA	12.4 nM	145 nM		
GCAGGUUAAGUCAGGAUAUACCUAUGGAUACAUAGGUAGAAGGGACAUGAGGAUCACCCAUGUGUCUCGCCUGC	87.8 nM	148 nM		
GUGUACAGAGGAUAUACUGGAGCUAGGAAACUAGCAACUUCACAUGAGGAUCACCCAUGUAGAAGGCUGUACAC	17.1 nM	65.7 nM		
UAGAAGUCAGGAUAUGCAUGGCGGGACUUGCGUCGUGGCGUGCAGAAGGGACAUGAGGAUCACCCAUGUGGAGU	179 nM	230 nM		
AAAGCAACAUGAGGAUCACCCAUGUAGGAUAUCGCUAUUGUAAUCAUGAAACAUGAUUACAAUAGCGAGAAGGACAUAUGCUCC	6.61 nM	11.2 nM		
UUUUAACAUGAGGAUCACCCAUGUGAGGAUAUCGAAAUUUAUAUUUAUAUUAAUUUUACGAGAAGGCACAUUUU	112 nM	125 nM		
CCAUCGUGUGUGAGGAUAUGCUGGACCUUGGUUCAGCAGAAGGCACAUGAGGAUCACCCAUGUGAAUACGGUGG	18.9 nM	32.3 nM		
GCGAUUUAGUAGAAGGUACGAUAUAUAUCAUUGUAAGGAUAUACUUACAUGAGGAUCACCCAUGUUAAGGGUUAUAAUAAUCGC			195 nM	134 nM
AAGAGACAUCAGAAGGGAACCCAAACGCGCGGUUCAGGAUAUGAGAUCUUAUGUAGUUCGACAUGAGGAUCACCCAUGUCCGCG			101 nM	8.22 nM
AAGUAGGUAGGAUAUACAUGGAUAUACAUUCAUGUGGACCUACAUGAGGAUCACCCAUGUAGAAGGACCUAAUA	43.2 nM	41.6 nM		
GCCCGCCUAGCAGGAUAUACAGGUUGGCGGACAUGAGGAUCACCCAUGUAAGGCUACAUACACUUGUAGAAGGGUUGGGUGUCC			93.4 nM	33.7 nM
AGAUCUCAAUAAGAUCCAAUACGAACAUGAGGAUCACCCAUGUAGGAUAUGCUAGAAGUAGAGUAGCAGAAGGACAAGUACCUU	18.4 nM	15.7 nM		
AUAAGCUCGUCAGGAUAUGCGACACUGUUUCUGCAGUGUGGUAUGAUCACAUGAGGAUCACCCAUGUAGAAGGGACGAGCUUAU	6.66 nM	13.9 nM		
GAGCAGGAAGGAUAUACAUGAGGAUCACCCAUGUACCAUCAAGGCUUUGAUUUUCACGGUAGAAGGUCCCAAUA	40.3 nM	51.4 nM		
AAUUGGAACUAAGGAUAUCUGUAUUUUGUUGAAACAUGAGGAUCACCCAUGUUCAUGAAAUUAUAGGAGAAGGUAGAUCCAUAA			5 nM	4.6 nM

Sequence	apparent Kd [1]	apparent Kd [2]	apparent Kd [3]	apparent Kd [4]
AUAUCUCUGUAAGGAUAUAGAUGGUAUACGCCUCCGACAUGAGGAUCACCCAUGUUAUAUUUUGUCUAGAAGGUACAGUGUCGG			656 nM	292 nM
CUGUUUCGUGUAGGAUAUGCAUAUUCCCAUUAUGCAGAAGGACAUGAGGAUCACCCAUGUAUGUUAUUAUCAUGUGUUACAUGC	51 nM	432 nM		
AGCUACGUUUCGUAGCAGUGUCAUCGAGAAGGCUCAUAUACAUGAGGAUCACCCAUGUUUUCAUGGGAGGAUAUCGAUGAUACA			108 nM	8.76 nM
CUCAGACAUGAGGAUCACCCAUGUGAGGAUAUGAUGCGAUCGUCGAAAGACGAUAGCAUCAGAAGGUACAAAUG	53.1 nM	40.5 nM		
CAAAAGCUAGGAUAUGCCAAUUGUUCCUUAAGUCAAAAUAAACAUGAGGAUCACCCAUGUAGAAGGAGCCCAAC	35.9 nM	19.8 nM		
CACUCACAUGAGGAUCACCCAUGUCCUAGCAGGUCAGGAUAUAGCUCGGAUGCGUUGAGGCUAGAAGGGACAGGUU			116 nM	68.5 nM
AAAAAGCGAGGAUAUACGAGUCAAAGAAAAGACAAGGAGAAACAUGAGGAUCACCCAUGUAGAAGGCGCAAAAA	20.5 nM	23.3 nM		
GUAGCUAUCGGAGGAUAUUCAUACGGGAAACGGACAUGAGGAUCACCCAUGUGGCGAAAGCCUUGGGAGAAGGCCGAUAGCUAC			37.4 nM	8.89 nM
AAUUAGGUCACAGGAUAUACUUCAUCCAUAGAUGUAGAAGGGUGUCAGAAUAAUUUCUUACAUGAGGAUCACCCAUGUUUCCAC			108 nM	48.1 nM
GGUUACAAGUAAGGAUAUGUAUAUGAAACAUAUACAGAAGGUACAUGAGGAUCACCCAUGUUCUUGCAAAGCGAAUAUGUAACC	15.1 nM	18.6 nM		
AUUAAACAUGAGGAUCACCCAUGUGAGGAUAUGCAAAAAAAAUUAUAUUAAAAAAAAAGCAGAAGGCACAUAUA	54.7 nM	94.6 nM		
UUUUGGCAUGUAGGAUAUGGGUCCGAUUAGGAUUUAGAAGGACAUGAGGAUCACCCAUGUGCAUUUAAUUGGUCUUUAUUUUUU	64.1 nM	85.6 nM		
ACUGCUCGAGGAUAUACAUGAGGAUCACCCAUGUAACCCAGAAGCACGGCCUCAGGAUGUAGAAGGCGACGCAA	13.1 nM	13.2 nM		
CCUCUACAUGAGGAUCACCCAUGUGAGGAUAUGUGAGGCGCGCUCGAUGAGCGCACCGAUAGAAGGCAUGUGGU	25.8 nM	70.5 nM		
AAAUUGGUAGAGGAUAUCGGAUAGGAUUUACUGCGAGAAGGCUGCACAUGAGGAUCACCCAUGUUCUGUUGCGA	25.1 nM	26 nM		
GUUGUGUAUGUAGGAUAUGCGAAGCAAAGCUUCGCAGAAGGACAUGAGGAUCACCCAUGUAUUGCAGCCUGCAAUCAGGCUGCU	41.6 nM	175 nM		
CCGAAUGUCACAGGAUAUGGUCCGGGCACGCGACCAGAAGGGUGAUCUUACAUGAGGAUCACCCAUGUAUAGGCGUUAGGCUAC			32.9 nM	442 nM
AACUCACAUGAGGAUCACCCAUGUGAGGAUAUAUAAAUAUAUAUGUUAUUGUAUGUUUGUAGAAGGCGCGUGAU	38.6 nM	43.1 nM		
CAUACACAUGAGGAUCACCCAUGUGAGGAUAUGCGUACGUUGUCCGUAGGCGACGUGCGCAGAAGGCGCUUGGU	57.1 nM	68.6 nM		

Sequence	apparent Kd [1]	apparent Kd [2]	apparent Kd [3]	apparent Kd [4]
GGAUGACAAAGUCAUCCAAUACGAACAUGAGGAUCACCCAUGUAGGAUAUCGUACUCAAAGAGUACGAGAAGGACAUGUGCCUU	37.6 nM	236 nM		
UUGAGGUAAGGAUAUAUUAGGAGCGAAGUUACUUGUUUUUUAUAGAAGGUACAUGAGGAUCACCCAUGUGAAUA	27.7 nM	23.4 nM		
AAGAAGUCAGGAUAUCCAUGGCGGCACUUGCGUGGUGGCGUGGAGAAGGGACAUGAGGAUCACCCAUGUAAAGA	51.4 nM	35.8 nM		
GUUGUACGAGGAUAUACAUGAGGAUCACCCAUGUGUGUUGUGGGCGACGUACGUUUAUGUAGAAGGCGUGCGGC	63.6 nM	115 nM		
GUUUUGGGAGGAUAUAUGUGGAUUAUUUUUGUAUGUUGUUUACAUGAGGAUCACCCAUGUAGAAGGUCUAGAGC	102 nM	211 nM		
AGCUACGUUUCGUAGCAGCUAGAAAAGGAUAUUCAAUUUUUCACAUGAGGAUCACCCAUGUAUGUGAAGAAGGCGCCUAGAAAG			50.4 nM	35.9 nM
GGUGCGUAUGUGAGGAUAUGCUGGUCCUUGGAUCUGCAGAAGGCACAUGAGGAUCACCCAUGUGGUGUCGUACC	356 nM	28.5 nM		
GUGCCUUGGGAGAAGGCAGCAUGCAAAGCAUUCUGAGGAUAUUCAUACCGGAAACGGACAUGAGGAUCACCCAUGUGGCACAAA			1470 nM	72.1 nM
UUGUGGGAGCAGGAUAUCUUAGUUUGGUUGUGUGGAGAAGGGCUGACAUGAGGAUCACCCAUGUGGUCCUAGAU	24.1 nM	29.5 nM		
AUGUGGUGCGUAGGAUAUCAUUGAGGGAAACCCUGAGAAGGACGUGAGGACAUGAGGAUCACCCAUGUGGAUCACCCAUGUCAU	196 nM	253 nM		
GUCAGCUCGUGAGGAUAUACAACACUGCUUCGGCAGUGUAUUAAGAUCACAUGAGGAUCACCCAUGUAGAAGGCACGAGCUGAG	13 nM	200 nM		
GUAGUACAUGAGGAUCACCCAUGUGUGGGCGCAUGAGGAUAUGUCCGUACCUGGCGUACGAUAGAAGGCAUGGUGC			52.8 nM	29.3 nM
GGAGCACGCACAGGAUAUCCGGCGACGCUCGUCGGAGAAGGGUGACAUGAGGAUCACCCAUGUACGUGCAACUCAGUUUGAGAG			43.6 nM	36.1 nM
GGUCUACAUGAGGAUCACCCAUGUCAGGAUAUCGUGUGUUUUUUUUCGGCCGCGCGUGCGAGAAGGGACGUCUU	17.6 nM	18.1 nM		
AUAAUUUUAUAUAUCAUAUAAAUCAGAAGGCAUAACAUGAGGAUCACCCAUGUAUAUUAUUGUUAUGAGGAUAUGAUUUCGUUA	9.12 nM	42.5 nM		
CGAGAUACGCUCGUCCGAAAGGGACAUGAGGAUCACCCAUGUAGAAGGCGAUGCGCAACUCGCAUUGAGGAUAUAUACUGCAGA	5.78 nM	5.89 nM		
AAGGAUAGAGGAUAUACAUAGAUACAGAUUCAUGUAGUCCUACAUGAGGAUCACCCAUGUAGAAGGCUAUCCUA	15.6 nM	83.8 nM		
GCCUUACCGGUCAGGAUAUACACCCGUCACUCCUUGUAGAAGGGACAUGAGGAUCACCCAUGUACAUUACAUUG	31.1 nM	29.2 nM		

From the EternaBench riboswitch data
